In the library only some 1.9% were active in any assay of this set; here they are far more common.
M4 PAM: positive allosteric modulators of human muscarinic M4 receptor. hit rate 0.4% among 360,000. P08173. AID 624126. CHO-K1 hM4/Gqi5, Fluo-8 calcium fluorescence, ACh EC20; 0% = ACh EC20, 100% = maximal ACh. activation, % at 3 µM;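 active = activation above its plate's cutoff, the mean activation of sample wells plus 3 SD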
Target sequence (P08173 whole entry, looked up): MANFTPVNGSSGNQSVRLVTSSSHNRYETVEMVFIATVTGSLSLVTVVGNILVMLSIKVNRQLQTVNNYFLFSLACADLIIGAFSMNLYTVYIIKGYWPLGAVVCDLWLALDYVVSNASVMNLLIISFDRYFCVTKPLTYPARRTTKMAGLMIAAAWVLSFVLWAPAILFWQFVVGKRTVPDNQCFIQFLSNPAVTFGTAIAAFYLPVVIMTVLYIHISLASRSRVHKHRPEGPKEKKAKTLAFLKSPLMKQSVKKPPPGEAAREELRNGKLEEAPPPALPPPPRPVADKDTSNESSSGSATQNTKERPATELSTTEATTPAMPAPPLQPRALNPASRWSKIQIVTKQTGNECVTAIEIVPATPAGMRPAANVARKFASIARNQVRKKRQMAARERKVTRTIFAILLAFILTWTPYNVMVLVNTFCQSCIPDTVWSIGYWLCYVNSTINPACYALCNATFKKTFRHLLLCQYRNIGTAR
CHRM4 agonist: CHRM4 agonism in calcium assay | activation, % at 3 µM | P08173 | CHO-K1 hM4/Gqi5, Fluo-8 calcium fluorescence; vehicle 0%, full acetylcholine response 100% | hit rate 0.14% among 360,000 | AID 624127;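 active = activation above the run mean over all test wells plus 3 SD, cut at about 32% in these data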;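 note: peak over basal fluorescence ratio per well then scaled between controls; 0% = DMSO wells and 100% = acetylcholine at EC100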
CHRM4 antagonist: CHRM4 antagonism in calcium assay; CHO-hM4 cells, ACh EC80, Fluo-8 calcium fluorescence; P08173; AID 624125; hit rate 0.73% among 360,000; inhibition, % at 3 µM;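 active = inhibition above its plate's cutoff, the mean inhibition of sample wells plus 3 SD, cut at about 27% in these data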;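 note: 0% = acetylcholine EC80 with DMSO and 100% = DMSO without agonist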
CHRM5 agonist: agonists of human muscarinic M5 receptor (CHRM5) | P08912 | CHO-K1 hM5 cells, Fluo-8 calcium fluorescence; 0% DMSO wells, 100% maximal acetylcholine response | activation, % at 3 µM | hit rate 0.19% among 360,000 | AID 624037;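 active = activation above the run's mean over test compounds plus 3 SD, cut at about 23% in these data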;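 note: signal is peak over basal fluorescence ratio across the kinetic read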
CHRM5 PAM: CHRM5 positive allosteric modulation | P08912 | CHO-K1 hM5, Fluo-8 calcium, ACh EC20 PAM; 0% = ACh EC20, 100% = ACh EC100 | activation, % at 3 µM | hit rate 0.3% among 360,000 | AID 624038;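 active = activation above the run cutoff, the mean activation of all test compounds plus 3 SD, cut at about 18% in these data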
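System: CHO-K1 cell line with stable human muscarinic M5 receptor expression | Also added: EC20 acetylcholine as agonist stimulus | Compound: One concentration, 3 µM final (nominal) | Timing: Fluo-8 loading 80 min at 37 °C plus 30 min room temperature | Measured by: Fluo-8 calcium dye fluorescence, kinetic read | Read-out basis: % activation, ACh-normalized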
CHRM5 antagonist: CHRM5 antagonism in calcium assay; P08912; CHO-hM5 cells, Fluo-8 calcium fluorescence, ACh EC80; inhibition, % at 3 µM; hit rate 0.59% among 360,000; AID 624040;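 active = inhibition above a per-plate cutoff, the mean of that plate's test compounds plus 3 SD, cut at about 27% in these data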;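 note: 0% = acetylcholine EC80 with DMSO and 100% = DMSO without agonist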
The depositor's hits bear a star.

SMILES	M4 PAM	CHRM4 agonist	CHRM4 antagonist	CHRM5 agonist	CHRM5 PAM	CHRM5 antagonist
Cc1noc(C(=O)Nc2ccc(F)c(Cl)c2)c1Cl	-21	2	95*	0	-16	19
NS(=O)(=O)c1cccc(NC(=O)COC(=O)C2(c3cccc(F)c3)CCCC2)c1	1	6	-2	-1	-8	12
COc1cc(/C=C/C(=O)OCC(=O)Nc2ccc([N+](=O)[O-])cc2)ccc1O	-11	39*	2	38*	-18	5
COCCCNC(=O)C1c2ccccc2Oc2ccccc21	-5	0	2	-5	-4	5
O=C(O)CSC1c2ccccc2C(=O)N1c1ccccc1 (stereo not drawn)	0	0	-14	-7	37*	-4
Cc1ccc(S(=O)(=O)Nc2ccc3c(c2)CC(=O)N([C@H](C)CO)C[C@@H](C)[C@H](CN(C)S(=O)(=O)c2ccccc2)O3)cc1	-21	-1	33*	-2	-1	10
COc1ccc(N2CCN(CC(=O)Nc3c(C)cccc3C)CC2)cc1	7	2	-10	1	-3	8
O=C(CC1CCC1)Nc1cccc2c([N+](=O)[O-])cccc12	-11	0	8	-7	-11	28*
CCCc1nc2ccc(N)cc2c(=O)n1Cc1ccccc1Cl	-3	0	8	1	-1	3
O=C(NC1CCN(Cc2ccccc2)CC1)C1COc2ccccc2O1 (stereo not drawn)	-14	2	18	-13	-43	64*
CS(=O)(=O)c1ccc2nc(NC(=O)Nc3cccc(Cl)c3)sc2c1	-6	22	16	9	-24	32*
CCOc1ccc(NC(=O)CN(C)C(=O)c2ccc3c(c2)C(=O)N(CCC(C)C)C3=O)cc1OCC	-3	0	11	1	-7	7
O=C(Nc1nnc(-c2ccco2)o1)C1CC1	13	2	-4	6	23*	-8
CC(Oc1ccc(Cl)cc1)C(=O)Nc1ccc(S(=O)(=O)N2CCOCC2)cc1 (stereo not drawn)	-11	53*	7	38*	-9	15
CC(NCC(=O)NC(=O)NC1CCCC1)c1ccc(Cl)cc1Cl (stereo not drawn)	-5	-1	4	-3	-7	3
N#Cc1cccc(NC(=O)COc2ccc(-n3ccnc3)cc2)c1	-14	17	26	0	-17	40*
CCCCOC(=O)/C(=C\c1ccc([N+](=O)[O-])o1)NC(=O)c1ccccc1	-7	2	29*	-6	-1	4
CCC(CC)N1CCN(S(=O)(=O)c2ccc(OC)cc2)CC1	-1	0	-10	-7	21*	-2
COc1ccccc1-n1c(C)nc2cc(C(=O)O)ccc21	14	1	19	1	19*	5
CCc1cc(CNC(=O)CCc2nnc(CCCc3ccccc3)o2)on1	-6	1	14	-1	3	-1
CCN(C(=O)CSc1nc2ccccc2c(=O)n1Cc1ccc(C)cc1)C1CCS(=O)(=O)C1 (stereo not drawn)	1	0	-1	-4	-1	5
CN1C(=O)/C(=C/c2ccc(C(F)(F)F)cc2)Sc2ccc(C(=O)N3CCN(c4ccccn4)CC3)cc21	5	5	-25	-5	-12	37*
COc1ccc([C@H]2CC(=O)C=C(c3ccc(OC(F)(F)F)cc3)C2)cc1	9	0	-4	0	-10	11
COCCn1c(SCC(=O)Nc2c(C)n(C)n(-c3ccccc3)c2=O)nc2ccccc2c1=O	12	0	-6	3	-4	12
COc1ccccc1CC(=O)NNC(=O)CN(C)S(=O)(=O)c1ccc(Cl)cc1	6	2	-11	1	8	-6
SMILES	M4 PAM	CHRM4 agonist	CHRM4 antagonist	CHRM5 agonist	CHRM5 PAM	CHRM5 antagonist
O=C(O)c1ccccc1C(c1ccccc1)c1ccccc1O (stereo not drawn)	0	0	-1	-2	-5	17
OC[C@@H]1CN(Cc2ccc(F)cc2)C[C@H](n2cnc3c(Nc4ccccc4)ncnc32)O1	-13	16	-1	2	-9	13
CCCCCC(=O)NCc1c(C(F)(F)F)nn(C)c1N1CCOCC1	-11	1	6	-2	-3	2
O=c1nc2n(c3ccc(Br)cc13)CCS2	21	4	33*	-5	5	1
Nc1nc(SCc2ccccn2)c2ncn(C3OC(CO)C(O)C3O)c2n1 (stereo not drawn)	-3	2	6	2	2	9
Cc1cc2nc(C(C)(C)C)c(CC3CCCCC3)n2c(C)c1Br	-2	0	3	3	-6	7
O=C(COc1ccc(S(=O)(=O)N2CCCCC2)cc1Cl)N1CCOCC1	3	1	-9	-1	-1	1
Cc1cc(C)c(S(=O)(=O)c2ccc(Cl)cc2)c(Cl)n1	13	1	-2	-2	1	6
Cc1cc(/C=C2/SC(=S)N(c3cccc(Cl)c3)C2=O)c(C)n1-c1cccnc1	-10	16	34*	12	-19	26
OC(CCN1CCOCC1)(c1ccc(Cl)cc1)C1CCCCC1 (stereo not drawn)	-15	-1	39*	-11	-34	29*
Cc1nc(=O)c(-c2ccccc2)c(C)n1-c1cccc(/C=C/C(=O)O)c1	-2	0	13	-3	3	0
C/C(=N\NC(=O)CNC(=O)c1cccc(F)c1)c1ccc2ccccc2c1	-10	-1	40*	-5	-7	23
CN1C(=O)c2cccc(NC(=O)C3CCCCC3)c2C1=O	19*	0	-11	-2	3	-4
CSc1ccc(/C=N/NC(=O)CN2CCN(Cc3ccccc3)CC2)cc1	-15	0	24	-3	3	1
C=C(C)C(=O)OCC(O)COc1ccc(C(C)(C)c2ccc(OCC(O)COC(=O)C(=C)C)cc2)cc1 (stereo not drawn)	-14	26	32*	12	-17	27*
Cn1cccc1C(=O)OCC(=O)Nc1ccc2c(c1)OCCO2	5	3	-2	2	5	10

High-throughput results (PubChem BioAssay)
